KCNK3 inh – human KCNK3 channel inhibitors, primary screen, CHO cells, FluxOR thallium flux, B-score. Potassium channel subfamily K member 3 (Homo sapiens), O14649. FluxOR fluorescence; active compounds read low. B-score at 10 µM. 340,000 compounds, 0.84% hits. AID 602410, 2012;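 active = B-score under library mean minus 4 SD, starting fluorescence ratio at most library mean plus 5 SD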;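 note: more negative B-score means stronger inhibition of thallium flux through KCNK3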
KCNQ1 pot – potentiators or activators of KCNQ1 channel, primary screen, cell-based, thallium flux, high-throughput; 310,000 compounds, 0.35% hits; Potassium voltage-gated channel subfamily KQT member 1 (Homo sapiens), P51787; CHO-K1 KCNQ1, thallium flux FluxOR fluorescence; active compounds read high; B-score at 10 µM;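 active = fluorescence ratio B-score, a plate-corrected score, at least three library SD, with initial intensity B-score within 5 SD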
Target sequence (P51787 whole entry, looked up): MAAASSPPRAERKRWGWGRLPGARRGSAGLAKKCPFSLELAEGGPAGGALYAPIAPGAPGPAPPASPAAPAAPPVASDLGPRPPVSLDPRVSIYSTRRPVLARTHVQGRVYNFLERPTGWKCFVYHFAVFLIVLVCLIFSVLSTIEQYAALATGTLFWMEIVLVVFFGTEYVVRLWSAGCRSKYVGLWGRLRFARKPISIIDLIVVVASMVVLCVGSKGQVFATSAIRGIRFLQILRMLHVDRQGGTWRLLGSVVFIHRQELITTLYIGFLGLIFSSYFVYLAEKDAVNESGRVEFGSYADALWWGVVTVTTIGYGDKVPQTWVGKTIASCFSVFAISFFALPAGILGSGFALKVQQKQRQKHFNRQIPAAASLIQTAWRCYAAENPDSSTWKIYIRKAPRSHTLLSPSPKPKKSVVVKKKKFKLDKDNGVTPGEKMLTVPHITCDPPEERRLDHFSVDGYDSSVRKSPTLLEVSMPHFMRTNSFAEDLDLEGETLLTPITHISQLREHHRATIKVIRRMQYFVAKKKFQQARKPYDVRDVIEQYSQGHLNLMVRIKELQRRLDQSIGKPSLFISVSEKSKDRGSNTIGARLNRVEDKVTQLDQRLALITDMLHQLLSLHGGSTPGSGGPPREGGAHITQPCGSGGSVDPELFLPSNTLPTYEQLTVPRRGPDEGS
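Material: CHO-K1 cells stably expressing KCNQ1. Medium: assay buffer for compound exposure, DMSO matched across wells. Reagent: K+/Tl+ depolarizing stimulus. Compound dosing: single-concentration screen. Times: 37 °C overnight plating, 90-min dark dye load, 20-min compound pretreatment. Technique: FluxOR Tl+ flux fluorescence.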
KCNK9 block – KCNK9 potassium channel inhibitors, primary screen, HEK293 cells, thallium flux | Potassium channel subfamily K member 9 (Homo sapiens), Q9NPC2 | FluxOR thallium flux fluorescence; active compounds read low | B-score at 10 µM | 310,000 compounds, 1.2% hits;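 active = ratio B-score over 3 SD below the library mean, with starting fluorescence within 5 SD of its mean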;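 note: negative B-score means less thallium flux so channel inhibition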
KCNQ1 inh – inhibitors of human KCNQ1 channel, primary screen, cell-based, thallium flux, high-throughput. Potassium voltage-gated channel subfamily KQT member 1 (Homo sapiens), P51787. CHO-K1 KCNQ1, FluxOR thallium flux fluorescence; active compounds read high. B-score at 10 µM. 310,000 compounds, 1.3% hits;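 active = compounds whose thallium flux B-score, printed positive for inhibition, exceeds three library SD while starting fluorescence stays within three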;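 note: channel opened by potassium depolarization with thallium stimulus after 20 min compound exposure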
hERG rescue – hERG rescue from dofetilide block, primary screen, cell-based, CHO-hERG, FluxOR thallium flux, dofetilide IC70; activation (rescue from dofetilide block), less the hit threshold, % at 10 µM; Voltage-gated inwardly rectifying potassium channel KCNH2 (Homo sapiens), Q12809; dofetilide IC70 present; 310,000 compounds, 0.51% hits;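 active = activation above the mean of controls blocked by dofetilide plus 5 SD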;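 note: thallium influx through hERG after potassium depolarization seen as dye fluorescence rise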
Kir21 inh – inhibitors of mouse Kir2.1 inward-rectifier potassium channel | AID 1672, 2009 | B-score at 10 µM | Inward rectifier potassium channel 2 (Mus musculus), P35561 | HEK293-Kir2.1, FluxOR thallium flux fluorescence; active compounds read low | 310,000 compounds, 0.85% hits;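 active = fluorescence ratio B-score at or below minus 3 SD of library scores, with starting-brightness B-score within 2 SD, cut at about -4.2 in these data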;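 note: channel flux triggered by added potassium and thallium sulfate stimulus; B-score of peak minus minimum fluorescence over baseline after thallium stimulus; more negative B-score means stronger Kir2.1 block with less thallium influx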
KCNK9 block conf – KCNK9 potassium channel inhibitors, confirmation, HEK293 cells, thallium flux, duplicate; shares compounds with KCNK9 block; FluxOR thallium flux fluorescence; inhibition, % at 10 µM; 4,900 compounds, 43% hits;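 active = thallium signal inhibited by more than 5 SD of the compound-free buffer control wells, on both duplicate plates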
Kir2-1 spec – mouse Kir2.1 channel inhibition, confirmation, selectivity assay for KCNK9 modulator project, cell-based, HEK293, thallium flux. Kir2.1 cells, FluxOR thallium flux fluorescence. inhibition, % at 10 µM. AID 492993, 2010. shares compounds with KCNK9 block. 4,900 compounds, 4% hits;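 active = thallium signal drop more than 5 SD beyond the mean of the no-compound control wells, seen in both duplicate plates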;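 note: signal is fluorescence rise after thallium addition divided by baseline fluorescence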
KCNK9 uninduced – thallium flux in non-induced HEK293 cells, confirmation, counter-screen for KCNK9 inhibitor project, cell-based, second counter screen, non-induced KCNK9-HEK293. FluxOR thallium flux. 4,900 compounds, 40% hits. inhibition, % at 10 µM. shares compounds with KCNK9 block;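 active = thallium signal drop beyond 5 SD of the untreated control mean, on both duplicate plates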
Of the large screens only hits and unclear results are named; the others gave an inactive call (follow-up assays come after a bar, where shown). Only some compounds are listed: those with a hit (about 3.7% of all), similar ones and a draw of the others.

Cc1ccc(Cn2ccc(NC(=O)c3cc(CC(C)C)on3)n2)cc1	none | KCNK9 block conf inactive | Kir2-1 spec inactive | KCNK9 uninduced inactive
O=C(Nc1cccc(-c2cn3ccsc3n2)c1)c1ccccc1	KCNK9 block -9.7 | KCNK9 block conf 33% | Kir2-1 spec inactive | KCNK9 uninduced inactive
CCC(C(=O)O)N1C(=O)/C(=C/C(C)=C/c2ccccc2)SC1=S (stereo not drawn)	none | KCNK9 block conf inactive | Kir2-1 spec inactive | KCNK9 uninduced inactive
CCC1=C/C(=C/c2sc3ccccc3[n+]2CC)CC(C)(C)C1	none
CN(C)c1nccc(N(Cc2ccccc2)Cc2ccccc2)c1C#N	none | KCNK9 block conf inactive | Kir2-1 spec inactive | KCNK9 uninduced 24%
CCC(Cc1ccccc1)NC(=O)CCn1cccc1 (stereo not drawn)	none
CCN(CC)c1ccc(/C=N/N2CCN(Cc3cccc4ccccc34)CC2)c(O)c1	none | KCNK9 block conf inactive | Kir2-1 spec inactive | KCNK9 uninduced inactive
COc1cc([N+](=O)[O-])ccc1NC(=S)NNC(=O)c1ccc2c(c1)OCO2	KCNQ1 inh 10 | KCNK9 block conf inactive | Kir2-1 spec inactive | KCNK9 uninduced inactive
COCCOc1cc2ncnc(N3CCC(C(=O)O)CC3)c2cc1OCCOC	none
CCCNC(=O)c1c(CSc2ccc(Cl)cc2)noc1C(=O)NCc1ccccc1	none | KCNK9 block conf inactive | Kir2-1 spec inactive | KCNK9 uninduced inactive
COc1ccc(COC(=O)Nc2cc3c(C(F)(F)F)nn(C)c3s2)cc1	none | KCNK9 block conf inactive | Kir2-1 spec inactive | KCNK9 uninduced inactive
COC(=O)/C(=C\Nc1ccc(Cl)c2ccccc12)c1ncc(C(F)(F)F)cc1Cl	none
CCOC(=O)CC1COCCN1C(=O)c1cc(COc2ccc(F)cc2Cl)on1 (stereo not drawn)	none
CC(C)(C)c1ccc(OCc2ccc(C(=O)Nc3cccnc3)o2)cc1	none
CCc1ccc(NC(=O)CSc2nc3ccccc3nc2N2CCCC2)cc1	KCNQ1 inh 6 | KCNK9 block conf inactive | Kir2-1 spec inactive | KCNK9 uninduced inactive
Cc1ccc(C)c(C(=O)COC(=O)c2ccc(Br)o2)c1	KCNK9 block -8.7 | KCNK9 block conf 36.5% | Kir2-1 spec inactive | KCNK9 uninduced inactive
Cc1ccc(S(=O)(=O)Nc2ccccc2N2CCOCC2)cc1	none
Cc1ccc(S(=O)(=O)N2CCN(c3ncnc4sccc34)CC2)cc1C	none (no result: KCNQ1 pot, KCNK9 block, KCNQ1 inh, hERG rescue, Kir21 inh)
CN(CCOc1ccc(Cl)cc1)CC(O)c1ccccc1 (stereo not drawn)	none
CCC(C)(C)C1CCc2c(sc(NC(=O)c3ccccc3C(=O)O)c2C#N)C1 (stereo not drawn)	KCNQ1 pot 9, hERG rescue 15 | KCNK9 block conf inactive | Kir2-1 spec inactive | KCNK9 uninduced inactive
CCC(=O)Nc1cccc(C2=NN(c3ccccc3)C(c3ccc(OC)cc3)C2)c1 (stereo not drawn)	KCNK9 block -13.4 | KCNK9 block conf 51.5% | Kir2-1 spec inactive | KCNK9 uninduced 39.5%
COc1ccccc1CNC(=S)NCCc1ccccc1	none
Cc1c(Cl)cccc1NC(=S)N(CCN(C)C)C(C)c1ccco1 (stereo not drawn)	none | KCNK9 block conf inactive | Kir2-1 spec inactive | KCNK9 uninduced inactive
O=c1[nH]c(NNC(=S)NCc2ccccc2)nc2c1C1(CCCCC1)Cc1ccccc1-2	none | KCNK9 block conf 36% | Kir2-1 spec inactive | KCNK9 uninduced inactive
Cc1ccc(S(=O)(=O)N2CC3CCCC2C3)cc1 (stereo not drawn)	none
Cc1ccc(-c2cc(-c3ccc(C)cc3O)[nH]n2)cc1	none
OC1CCCN(c2c3c(nc4cc(-c5cccc(F)c5)nn24)CCCC3)C1 (stereo not drawn)	none
CCc1c(O)nc(SCC(=O)Nc2ccc(OC)cc2)n(C2CCCCC2)c1=O	none
COc1cc(/C=C/C(=O)O)cc2c1OCCO2	none
CN1CCN(C(=O)c2cc3nc(-c4ccc(Cl)cc4)cc(C(F)(F)F)n3n2)CC1	none
COc1c(Cl)ccc(Cl)c1C(=O)NC(=S)N1CCOCC1	none
C=C(C(=O)c1ccccc1)C(c1ccccc1)C(C)C(=O)c1ccccc1 (stereo not drawn)	KCNK9 block -12, Kir21 inh -4.4 | KCNK9 block conf 73% | Kir2-1 spec inactive | KCNK9 uninduced 44%
Cc1ccc2c(c1)[nH]c1c(N3CCN(Cc4ccccc4)CC3)ncnc12	none
CC(SC1=NCCS1)C(=O)Nc1nnc(-c2ccc(Br)cc2)s1 (stereo not drawn)	KCNK9 block -17.9 | KCNK9 block conf inactive | Kir2-1 spec inactive | KCNK9 uninduced 22.5%
COc1ccccc1N(C(=O)NCc1ccccc1)C1=NCC(C)S1 (stereo not drawn)	none | KCNK9 block conf inactive | Kir2-1 spec inactive | KCNK9 uninduced inactive
CCCCCCCCCCOC(=O)Cn1c(COc2ccc(Cl)cc2)[n+](C)c2ccccc21	KCNK9 block -10.5 | KCNK9 block conf 72.5% | Kir2-1 spec 49.5% | KCNK9 uninduced inactive
O=C(CC(Nc1ccc(F)cc1)c1ccccc1)c1ccccc1 (stereo not drawn)	KCNK9 block -11.3 | KCNK9 block conf inactive | Kir2-1 spec inactive | KCNK9 uninduced inactive
COc1cccc(Nc2nc(N)nc(-c3oc4ccccc4c3C)n2)c1	KCNK9 block -10.2 | KCNK9 block conf 37.5% | Kir2-1 spec inactive | KCNK9 uninduced inactive
COc1ccccc1-n1c(SCc2cc(=O)oc3cc(O)ccc23)nc2ccccc2c1=O	KCNK9 block -8.3 | KCNK9 block conf 32% | Kir2-1 spec inactive | KCNK9 uninduced inactive
CCOC(=O)N1CCN(C(=O)c2ccc3c(=O)n(CCC4=CCCCC4)c(=S)[nH]c3c2)CC1	none

Source: PubChem
